Laboratory results from ChEMBL document CHEMBL4513216, “Probing the Open Global Health Chemical Diversity Library for Multistage-Active Starting Points for Next-Generation Antimalarials” (ACS Infect Dis, 2020).

Experiment: Toxicity liver stage against HepG2, at 10uM
Assay type: cell-based
Design: test concentration 10 uM, cell line HepG2-A16-CD81EGFP
Conditions: human, HepG2-A16-CD81EGFP cells; read-out: INHIBITION
Procedure, shortened: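 Uninfected HepG2-A16-CD81EGFP cells, 3 × 10^3 per well, 1536-well, plated on prespotted compound at 10 μM final, parasite-free screening media added to match infected plates; puromycin 10 μM positive, DMSO 0.5% negative; run in parallel with 48 h PbLuc assay at 37 °C, 5% CO2; viability by CellTiter-Glo luminescence, normalized to controls.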

Row | SMILES | cytotoxicity at 10 µM
1 | CCn1cnnc1CNC(=O)c1cc(Cl)ccc1OC | 5.87%
2 | Cc1cc(CN2CCCC(c3cc(C(F)(F)F)[nH]n3)C2)no1 (stereo unspecified) | -0.674%
3 | CN(C(=O)c1ccn(C)n1)[C@@H]1CCC[C@@H](Oc2ccccc2)[C@@H]1O | -10.3%
4 | CCN(CCNC(=O)Nc1nnc(C)s1)C(=O)OC(C)(C)C | -9.41%
5 | CN(CC1CCCCO1)c1ncnc2cc(F)ccc12 (stereo unspecified) | -2.15%
6 | CCn1c(C2CCN(C(=O)c3cc(Cl)no3)CC2)nn(C)c1=O | -10.5%
7 | Cn1ccnc1CN1C[C@H]2CN(S(=O)(=O)c3ccccc3)CCN2C1=O | 8.36%
8 | COc1cccc(-c2noc(C3CCN(Cc4ccccc4C)C3)n2)c1 (stereo unspecified) | -6.88%
9 | Cc1nc(CNC(=O)c2oc3ccccc3c2CN(C)C)oc1C | 9.46%
10 | NCc1cn(-c2ccccc2C(=O)NCc2ccccc2Cl)cn1 | -9.94%
11 | Cn1cccc1C(O)CNC(=O)c1cccc(Cl)c1 (stereo unspecified) | -1.94%
12 | CC(C)(C)c1nc(CN(Cc2cccs2)CC2CCCO2)no1 (stereo unspecified) | -10%
13 | CC(C)=CCC1(C(=O)O)CCCN(c2cc(N)ncn2)C1 (stereo unspecified) | 10.1%
14 | CCOc1ccnc(N2CCN(C(=O)c3cnc[nH]3)CC2)n1 | -2.06%
15 | COc1cccc(-c2cnnc(N(C)CCC3CCCCO3)n2)c1 (stereo unspecified) | 12.7%
16 | Cc1csc(CCNC(=O)c2cc3c(nc2O)CCC(C)C3)n1 (stereo unspecified) | -3.91%
17 | Cc1ccc(C(=O)NCC(O)c2ccc(F)c(F)c2)c(=O)[nH]1 (stereo unspecified) | -3.09%
18 | N#CC1(c2ccccc2)CCN(C(=O)C2CCCN(C(N)=O)C2)CC1 (stereo unspecified) | -22.2%
19 | CCOc1ccc(CC(CNC(=O)c2occc2C)C(N)=O)cc1 (stereo unspecified) | 5.17%
20 | Cc1csc(N2CCN(Cc3cscn3)CC2C)n1 (stereo unspecified) | 16%
21 | COCCCN(Cc1cnc(N2CCCC2)nc1)C1CCN(C)CC1 | -10.3%
22 | COC(=O)c1ccc(CNC(C)c2ccc(S(C)(=O)=O)cc2)cc1 (stereo unspecified) | 5.21%
23 | Cc1ccc2c(c1)N(C(=O)c1c[nH]c(C)cc1=O)CC(C)O2 (stereo unspecified) | 23.6%

Row | SMILES | cytotoxicity at 10 µM
24 | Cc1nccn1CCNC(=O)C1(C)CC(c2ccccc2)=NO1 (stereo unspecified) | 8.46%
25 | O=c1[nH]c(CCN2CCCC(Cn3cncn3)C2)nc2ccccc12 (stereo unspecified) | -8.62%
26 | CC(C)c1nc(C2CCCN(C(=O)c3ccc4c(c3)COC4)C2)no1 (stereo unspecified) | -7%
27 | Cc1ccc(CC(=O)N2CCn3cc(Cn4cncn4)nc3C2)cc1 | -138%
28 | Cc1cc(C)cc(C(=O)NCCCNc2ncccn2)c1 | 32.4%
29 | CCN(CC)CCc1nc2c([nH]1)CC(c1ccc(Cl)cc1)CNC2=O (stereo unspecified) | -58.9%
30 | Cc1n[nH]c(C2CN(C(=O)c3coc(Br)c3)CCO2)n1 (stereo unspecified) | -11.3%
31 | OCc1nnc2n1CCN(c1cnccn1)C2 | 5.59%
32 | c1ccc(OCCN2CCC(n3cncn3)CC2)cc1 | -20.7%
33 | CC1CCCCN1C(=O)Cn1cnc(C#N)n1 (stereo unspecified) | -18.8%
34 | N#Cc1ccc(N2CCCN(CCCn3cncn3)CC2)cc1 | -8.9%
35 | COC(=O)c1ccc(CNC(=O)Cc2csc(C(C)=O)c2)cc1 | 5.03%
36 | CN(C)C1(CNc2ncc(Br)cn2)CCOCC1 | -8.66%
37 | C1=C(c2c[nH]c3ncccc23)CCN(Cc2nnc(C3CC3)o2)C1 | 30.7%
38 | CC(C)NC(=O)N1CCCC(Cn2cc(-c3ccc(F)cc3)nn2)C1 (stereo unspecified) | 12.5%
39 | CC(C)c1nc(CN2CCCCC2)cs1 | 20.2%
40 | Cc1ccc(C(NC(=O)CN2CCc3cncnc3C2)C2CC2)cc1 (stereo unspecified) | 9.31%
41 | c1nc(N2CCCC2Cn2cncn2)c2sccc2n1 (stereo unspecified) | -9.19%
42 | O=C(Cc1cc(-c2ccc3c(c2)OCCO3)on1)NCc1ccccn1 | 26.4%
43 | CN(C)C(=O)C1CSCN1C(=O)CCc1ccco1 (stereo unspecified) | -6.53%
44 | CC1=N[C@@]2(CC[C@@H]3CN(Cc4ccccc4F)C[C@@H]32)C(=O)N1CC1CC1 | 1.47%
45 | CCn1c(C)nnc1SCCn1cc(-c2ncc[nH]2)nn1 | -6.99%
46 | CCn1ccnc1CNc1nccc(-c2cn(C)nc2C)n1 | -4.6%
